Measured values taken from ChEMBL document CHEMBL1123757, “Selective thromboxane synthetase inhibitors and antihypertensive agents. New derivatives of 4-hydrazino-5H-pyridazino[4,5-b]indole, 4-hydrazinopyridazino[4,5-a]indole, and related compounds” (J Med Chem, 1987).

How the values were obtained:
Rattus norvegicus [1] = assay: Antihypertensive activity in spontaneously hypertensive rats (SHR) measured by percentage fall in cardiac rhythm (CR) at 5 mg/kg administered intraperitoneally at 1 h;No significance; assay type: functional, organism-based; set-up: dose 5 mg/kg; conditions: Heart
Summary of the method: (§1)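 Conscious SHR (Okamoto strain), 8 weeks old, male and female, 300–350 g, systolic BP ≥190 mmHg, CR 400–650 beats/min. Given ip or po at 2.5 mL/kg in normal saline or saline with 0.2% (carboxymethyl)cellulose and 1.0% Tween 80. Tail AP and CR recorded by mechanical transduction at 1, 3, 5 and 24 h, five animals per dose. Effect expressed as % fall versus control.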

Rattus norvegicus [2] = assay: Antihypertensive activity in spontaneously hypertensive rats (SHR) measured by percentage fall in arterial pressure (AP) at 5 mg/kg administered perorally at 24 h; No significance; assay type: functional, organism-based; set-up: dose 5 mg/kg; conditions: Artery
Summary of the method: (§2)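 Oral dosing at 2.5 mL/kg to unanesthetized male and female Okamoto-strain SHR (8 weeks old, 300–350 g, systolic pressure ≥190 mmHg, heart rate 400–650 beats/min), five per dose. Vehicle was normal saline or saline with 0.2% (carboxymethyl)cellulose and 1.0% Tween 80. AP measured on the tail by mechanical transduction at set times; expressed as percentage fall from control.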

Rattus norvegicus [3] = assay: Antihypertensive activity in spontaneously hypertensive rats (SHR) measured by percentage fall in arterial pressure (AP) at 1 mg/kg administered intraperitoneally at 5 h; No significance; assay type: functional, organism-based; set-up: dose 1 mg/kg; conditions: Artery
Summary of the method: (§3)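 Unanesthetized Okamoto-strain SHR, male and female, 8 weeks old, 300–350 g, systolic pressure ≥190 mmHg, heart rate 400–650 beats/min; five animals per dose. Given ip at 2.5 mL/kg, dissolved or suspended in normal saline or saline with 0.2% (carboxymethyl)cellulose and 1.0% Tween 80. Tail AP and CR recorded by mechanical transduction at set times; reported as percentage fall from control.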

Rattus norvegicus [4] = assay: Antihypertensive activity in spontaneously hypertensive rats (SHR) measured by percentage fall in arterial pressure (AP) at 25 mg/kg administered perorally at 5 h; No significance; assay type: functional, organism-based; set-up: dose 25 mg/kg; conditions: Artery; summary of the method: as §2
Rattus norvegicus [5] = assay: Antihypertensive activity in spontaneously hypertensive rats (SHR) measured by percentage fall in cardiac rhythm (CR) at 5 mg/kg administered perorally at 24 h; No significance; assay type: functional, organism-based; set-up: dose 5 mg/kg; conditions: Heart; summary of the method: as §1
Rattus norvegicus [6] = assay: Antihypertensive activity in spontaneously hypertensive rats (SHR) measured by percentage fall in cardiac rhythm (CR) at 25 mg/kg administered perorally at 5 h; No significance; assay type: functional, organism-based; set-up: dose 25 mg/kg; conditions: Heart; summary of the method: as §1
Rattus norvegicus [7] = assay: Antihypertensive activity in spontaneously hypertensive rats (SHR) measured by percentage fall in cardiac rhythm (CR) at 5 mg/kg administered intraperitoneally at 3 h;No significance; assay type: functional, organism-based; set-up: dose 5 mg/kg; conditions: Heart; summary of the method: as §1
Rattus norvegicus [8] = assay: Antihypertensive activity in spontaneously hypertensive rats (SHR) measured by percentage fall in arterial pressure (AP) at 1 mg/kg administered intraperitoneally at 24 h; No significance; assay type: functional, organism-based; set-up: dose 1 mg/kg; conditions: Artery; summary of the method: as §3
Rattus norvegicus [9] = assay: Antihypertensive activity in spontaneously hypertensive rats (SHR) measured by percentage fall in cardiac rhythm (CR) at 25 mg/kg administered intraperitoneally at 24 h;No significance; assay type: functional, organism-based; set-up: dose 25 mg/kg; conditions: Heart; summary of the method: as §3
Rattus norvegicus [10] = assay: Antihypertensive activity in spontaneously hypertensive rats (SHR) measured by percentage fall in arterial pressure (AP) at 5 mg/kg administered perorally at 5 h; No significance; assay type: functional, organism-based; set-up: dose 5 mg/kg; conditions: Artery; summary of the method: as §2
Rattus norvegicus [11] = assay: Antihypertensive activity in spontaneously hypertensive rats (SHR) measured by percentage fall in cardiac rhythm (CR) at 5 mg/kg administered intraperitoneally at 24 h; No significance; assay type: functional, organism-based; set-up: dose 5 mg/kg; conditions: Heart; summary of the method: as §1
Homo sapiens [12] = species: Homo sapiens; assay: In vitro inhibition of platelet aggregation induced by AA (PRP incubated for 60 minutes at 37 degree C) at 10e-5 M;No significance; assay type: functional
Summary of the method: (§4)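 Human venous blood anticoagulated with 3.8% sodium citrate (1:9). PRP from centrifugation at 800 rpm for 10 min at room temperature. Count adjusted with PPP to […]. Compound in saline with 10% ethylene glycol is added to PRP and incubated at 37 °C before the agonist. Agonists: ADP 2×10^-5 M, AA 0.6 mM, PGH2 2.8 μM, adrenaline 0.6 μM. Born absorbance aggregometry; n = 5.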

Rattus norvegicus [13] = assay: Antihypertensive activity in spontaneously hypertensive rats (SHR) measured by percentage fall in cardiac rhythm (CR) at 25 mg/kg administered perorally at 3 h;No significance; assay type: functional, organism-based; set-up: dose 25 mg/kg; conditions: Heart; summary of the method: as §1
Rattus norvegicus [14] = assay: Antihypertensive activity in spontaneously hypertensive rats (SHR) measured by percentage fall in cardiac rhythm (CR) at 25 mg/kg administered perorally at 24 h; No significance; assay type: functional, organism-based; set-up: dose 25 mg/kg; conditions: Heart; summary of the method: as §1
Rattus norvegicus [15] = assay: Antihypertensive activity in spontaneously hypertensive rats (SHR) measured by percentage fall in cardiac rhythm (CR) at 5 mg/kg administered perorally at 5 h; No significance; assay type: functional, organism-based; set-up: dose 5 mg/kg; conditions: Heart; summary of the method: as §1
Rattus norvegicus [16] = assay: Antihypertensive activity in spontaneously hypertensive rats (SHR) measured by percentage fall in cardiac rhythm (CR) at 25 mg/kg administered intraperitoneally at 1 h;No significance; assay type: functional, organism-based; set-up: dose 25 mg/kg; conditions: Heart; summary of the method: as §3
Homo sapiens [17] = species: Homo sapiens; assay: In vitro inhibition of platelet aggregation induced by DD (PRP incubated for 5 minutes at 37 degree C) at 10e-5 M;No significance; assay type: functional; summary of the method: as §4
Rattus norvegicus [18] = assay: Antihypertensive activity in spontaneously hypertensive rats (SHR) measured by percentage fall in cardiac rhythm (CR) at 5 mg/kg administered perorally at 3 h;No significance; assay type: functional, organism-based; set-up: dose 5 mg/kg; conditions: Heart; summary of the method: as §1
Rattus norvegicus [19] = assay: Antihypertensive activity in spontaneously hypertensive rats (SHR) measured by percentage fall in arterial pressure (AP) at 25 mg/kg administered perorally at 24 h; No significance; assay type: functional, organism-based; set-up: dose 25 mg/kg; conditions: Artery; summary of the method: as §2
Rattus norvegicus [20] = assay: Percent fall in systolic blood pressure, directly measured on carotid (iv on the jugular vein) of spontaneously hypertensive rats at 1 mg/kg after 180 minutes; No significance; assay type: functional, organism-based; set-up: dose 1 mg/kg; conditions: Artery
Summary of the method: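 Anesthetized (sodium pentobarbital, 70 mg/kg) male and female Okamoto SHR, 8 weeks old, 300–350 g. Given iv into the jugular vein in normal saline. Arterial pressure and cardiac rhythm are recorded directly from the carotid by polygraph at set times after dosing. Each is expressed as percent change from the pre-dose control value.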

CCOc1ccc2[nH]c3c(NN)nncc3c2c1
inactive: Decrease in CR (Rattus norvegicus [1]) No significant values | Decrease in AP (Rattus norvegicus [2]) No significant values | Decrease in AP (Rattus norvegicus [3]) No significant values | Decrease in AP (Rattus norvegicus [4]) No significant values | Decrease in CR (Rattus norvegicus [5]) No significant values | Decrease in CR (Rattus norvegicus [6]) No significant values | Decrease in blood pressure (Rattus norvegicus [7]) No significant values | Decrease in AP (Rattus norvegicus [8]) No significant values | Decrease in CR (Rattus norvegicus [9]) No significant values | Decrease in AP (Rattus norvegicus [10]) No significant values | Decrease in CR (Rattus norvegicus [11]) No significant values | inhibition (Homo sapiens [12]) No significant values | Decrease in blood pressure (Rattus norvegicus [13]) No significant values | Decrease in AP (Rattus norvegicus [14]) No significant values | Decrease in AP (Rattus norvegicus [15]) No significant values | Decrease in CR (Rattus norvegicus [16]) No significant values | inhibition (Homo sapiens [17]) No significant values | Decrease in blood pressure (Rattus norvegicus [18]) No significant values | Decrease in blood pressure (Rattus norvegicus [19]) No significant values | Decrease in AP (Rattus norvegicus [20]) No significant values
